mIAP block = inhibitors of mouse IAP, primary screen, biochemical, luminescence, uHTS; AID 2806, 2010; intestinal alkaline phosphatase [Mus musculus]; 0.2% of 330,000 active; purified mouse IAP, CDP-Star luminescence, 30 min; inhibition, % at 10 µM;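 active = inhibition of at least 40% at 10 µM in the primary screen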
hIAP act = human IAP activators, primary screen, biochemical, luminescence, uHTS; purified human IAP, CDP-Star luminescence, 30 min; stronger effect = higher value; 1 = vehicle-only enzyme, 0 = enzyme-free background; activation factor at 10 µM; 0.16% of 330,000 active; AID 2524, 2010;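 active = activation factor of the enzyme at least 2-fold when tested at 20 µM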
Target sequence (P09923 whole entry, looked up): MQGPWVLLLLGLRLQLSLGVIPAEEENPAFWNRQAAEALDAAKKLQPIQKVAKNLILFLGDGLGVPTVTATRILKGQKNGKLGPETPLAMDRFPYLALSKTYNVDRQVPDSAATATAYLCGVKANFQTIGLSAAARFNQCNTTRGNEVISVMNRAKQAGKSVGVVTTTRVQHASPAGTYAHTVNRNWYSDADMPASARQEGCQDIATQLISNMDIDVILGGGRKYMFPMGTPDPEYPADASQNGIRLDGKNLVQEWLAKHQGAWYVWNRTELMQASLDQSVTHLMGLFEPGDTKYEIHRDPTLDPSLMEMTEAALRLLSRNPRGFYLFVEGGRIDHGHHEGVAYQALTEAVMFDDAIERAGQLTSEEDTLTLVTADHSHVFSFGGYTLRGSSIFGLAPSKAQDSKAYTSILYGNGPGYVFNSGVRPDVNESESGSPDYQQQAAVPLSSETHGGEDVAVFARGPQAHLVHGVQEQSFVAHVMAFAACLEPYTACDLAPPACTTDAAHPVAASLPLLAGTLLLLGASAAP
mIAP activ = activators of mouse IAP, primary screen, biochemical, luminescence, uHTS; activation factor at 10 µM; 0.24% of 330,000 active; muIAP, CDP-Star luminescence, 30 min; stronger effect = higher value; 1 = vehicle-only enzyme signal, 0 = enzyme-free wells;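 active = activation factor of at least 2 at 20 µM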
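System: mouse IAP enzyme. Reagent: CDP-Star chemiluminescent phosphatase substrate. Benchmarks: DMSO wells, no-enzyme wells. Times: 30 min enzyme-substrate-compound incubation at room temperature. Detection: luminescence from enzymatic CDP-Star hydrolysis. Doses: test compounds delivered from DMSO solution.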
bIAP inhibitor = bovine intestinal alkaline phosphatase inhibitors, primary screen, selectivity assay for TNAP inhibitor project, biochemical, bovine IAP, CDP-star luminescence; 190,000 tested, under 10 active; AID 1019, 2008; alkaline phosphatase, intestinal [Bos taurus]; inhibition, % at 20 µM; purified bovine IAP, 30 min;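 active = over 50% inhibition of intestinal alkaline phosphatase at 20 µM in the single-dose screen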
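System: purified bovine intestinal alkaline phosphatase (IAP) enzyme; Input: IAP diluted 1/65,000,000 in the well; Measured by: CDP-star luminescence signal; Compound dosing: 20 µM single dose; Incubation: 30 min reaction at room temperature.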
hIAP block = human IAP inhibitors, primary screen, biochemical, luminescence, uHTS; Intestinal-type alkaline phosphatase (Homo sapiens), P09923; purified IAP, CDP-Star luminescence, 30 min; inhibition, % at 10 µM; 0.12% of 330,000 active; AID 2544, 2010;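 active = inhibition reaching a set limit with compound at 10 µM in the primary screen, cut at about 35% in these data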
bIAP act = bovine intestinal alkaline phosphatase activators, primary screen, biochemical, bovine IAP, CDP-star luminescence | alkaline phosphatase, intestinal [Bos taurus] | purified bovine IAP, 30 min; stronger effect = higher value; fold of DMSO-control signal, blank-subtracted | activation factor at 20 µM | 0.17% of 200,000 active | AID 1016, 2008;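 active = activation factor of 2 or more at 20 µM, a signal rise over negative controls twice the positive control's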
hIAP act conf = human IAP activators, confirmation, biochemical, luminescence, single concentration, uHTS hits | shares compounds with hIAP act | purified IAP, CDP-Star luminescence, 30 min; stronger effect = lower value | activation (%Activity, negative = activation), % at 8.3 µM | 10% of 880 active;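 active = at least twofold enzyme activation in any of six single-dose repeats, which the averaged readout prints as negative percent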
Numbers stand for hits; - = inactive; . = not tested or not shown. Sampled rows, rich in hits. Any-hit rate of the full collection: about 0.72%.

SMILES	mIAP block	hIAP act	mIAP activ	bIAP inhibitor	hIAP block	bIAP act	hIAP act conf
Cc1ccc(C(=O)CSc2nc(C)cc(=O)[nH]2)cc1	-	-	-	-	-	-	.
CCOC(=O)C1CCCN(C(=S)NC(=O)/C=C/c2ccc(F)cc2)C1 (stereo not drawn)	-	-	-	.	39	.	-
CSCCC(NC(=O)c1ccccc1Cl)C(=O)NNC(=O)c1csc(N2CCOCC2)n1 (stereo not drawn)	-	-	-	.	-	.	.
N#CCC(=O)Nc1ccc(C(=O)NNC(=S)NC2CCCCC2)cc1	-	-	-	.	-	.	.
COc1ccc(C=O)cc1CSc1ncccc1C(=O)O	-	-	-	.	-	.	.
CCOC(=O)c1c(NC(=O)Cn2cc([N+](=O)[O-])cn2)sc2c1CCC2	-	-	-	-	36	-	-91
CC(=O)Nc1ccc(NC(=O)Nc2ccc(C)c(C)c2)cc1	-	-	-	-	-	-	.
Nc1nc(-c2ccccc2)c(N=Nc2cccc3ccccc23)s1	-	-	-	-	35.1	-	-
COc1ccc(C(CNC(=O)c2ccc(Cl)c(NC(=O)c3cccs3)c2)N2CCCC2)cc1 (stereo not drawn)	-	-	-	.	-	.	.
CCN(CC)c1ccc2cc(-c3nc4ccccc4[nH]3)c(=O)oc2c1	-	-	-	-	-	-	.
O=C(CCCC(=O)N/N=C\c1ccccn1)N/N=C\c1ccccn1	-	2	-	-	-	-	-
CCC1CCCCN1C1Sc2ccc(C(=O)OC)cc2NC1=O (stereo not drawn)	-	2	-	-	-	-	-69
O=[N+]([O-])c1ccc(CSc2ccc(S(=O)(=O)N3CCCCCC3)cn2)cc1	-	-	-	.	-	.	.
CCC[C@H]1NC(=O)[C@H](C)N(C)C(=O)C(C)(C)C(=O)C(C)NC(=O)[C@H](Cc2ccc(OC)cc2)N(C)C(=O)[C@H](C(C)C)N(C)C(=O)CNC(=O)[C@H](CC(C)C)N(C)C(=O)CNC(=O)[C@H]([C@@H](C)CC)OC(=O)[C@H]1C (stereo partly drawn)	-	-	-	.	-	.	.
COc1ccc([C@H]2CC(=O)C=C(c3ccc(Cl)c(F)c3)C2)cc1	-	-	-	.	-	.	.
Cn1c(/C(C#N)=C(\O)c2ccc(Br)s2)nc2ccccc21	-	-	-	.	47	.	-
C[C@H](NC(=O)NCc1ccc(F)cc1)C(=O)O	-	-	-	-	-	-	.
NC(=O)c1ccc(NC(=O)C2CCCC2)cc1	-	2.6	-	.	-	.	-40
CCOC(=O)/C(=N\Nc1ccc(OC)cc1)c1csc(Nc2ccccc2)n1	-	-	-	-	38.8	-	-
CCN(CC(=O)Nc1c(F)cccc1F)C(=O)CCNC(=O)c1ccco1	-	-	-	.	-	.	.
CCn1c(C)nc2cc(C(=O)NNC(=S)Nc3ccccc3)ccc21	-	2.1	-	-	-	-	-
O=C(NNC(=O)c1nc2ccccc2[nH]1)OCc1ccccc1	-	2.6	-	.	-	.	-
O=S(=O)(Nc1ccc2c(c1)OCCO2)c1ccc(Br)s1	-	2.1	-	-	-	-	-
Cc1cc(C)c2nc(SCC(=O)NNC(=O)c3ccco3)c(C)cc2c1	-	2	-	-	-	-	-59
CC1Cn2c(nnc2C23CC4CC(CC(C4)C2)C3)S1 (stereo not drawn)	-	2	-	-	-	-	-
SMILES	mIAP block	hIAP act	mIAP activ	bIAP inhibitor	hIAP block	bIAP act	hIAP act conf
C=CCC1(CC=C)CCCN1C(=O)Cn1nnnc1CN(C)C(C)C	-	-	-	.	-	.	.
O=C(Nc1nccs1)c1nc[nH]c1C(=O)N1CCc2ccccc2C1	-	2.09	-	.	-	.	-
CN(C(=O)CSc1ncccc1C(=O)O)c1ccccc1	-	-	-	-	36	-	-
N#C/C(=C/c1ccc(O)c(O)c1)c1nc2ccccc2[nH]1	-	-	-	.	58	.	-
COc1cc(CNCc2ccccn2)ccc1OCc1ccc(Cl)cc1	-	-	-	-	-	-	.
O=C(CN1CCN(C(=O)N2CCCCC2)CC1)Nc1ccc(F)cc1	-	2.3	-	-	-	-	-97
Cn1cc(C(=O)NS(=O)(=O)Nc2ccc(Br)cc2)c2ccccc21	-	-	-	.	38	.	-
Cc1cc(C)cc(NC(=O)CCc2ccc(C)o2)c1	-	-	-	.	-	.	.
O=C(Nc1nc2ccccc2s1)c1cnccn1	-	-	-	-	-	-	.
Cc1nnc(SCC(=O)NCc2cccs2)n1-c1ccccc1	-	2.1	-	-	-	-	-
O=C(COc1ccc2ccccc2c1Br)N1CCCCC1	-	-	-	.	36	.	-50
Cc1nc2c3ccccc3nc(NNC(=O)CCC(=O)N3CCCC(C)C3)n2n1 (stereo not drawn)	-	2.5	-	.	-	.	-42
CC(NC(=O)C1CC1)C(c1cccs1)N1CCN(c2ccccc2)CC1 (stereo not drawn)	-	-	-	-	-	-	.
Oc1cccc(/C=N/N=C/c2cccc(O)c2O)c1O	-	2	-	.	-	.	-
O=[N+]([O-])c1ccc(O)c(/C=N/n2cnc3ccccc32)c1	-	-	-	-	-	-	.
CCOc1ccc(CNC(=O)C2CCN(c3nnc(C)c4c(C)n(-c5ccc(C)cc5)nc34)CC2)cc1	-	-	-	.	-	.	.
Cc1cc(-c2csc(N)n2)c(C)n1C	-	-	-	-	-	-	.
O=C(O)CCC(=O)Nc1ccccc1C(=O)NC1CCCCC1	-	2.1	-	-	-	-	-
CC(=O)Nc1cccc(-c2csc(Nc3ccccn3)n2)c1	-	2.2	-	-	-	-	-94
COc1ccc(C)cc1NC(=O)COC(=O)c1c(C)nn(-c2ccccc2)c1C	-	-	-	.	-	.	.
CSC1=C(C#N)C(c2ccccc2Cl)C(C(C)=O)=C(C)N1 (stereo not drawn)	-	-	-	-	35	-	-
COC(=O)c1[nH]c2ccccc2c1NC(=O)CNC1CCCCC1	-	-	-	-	53	-	-
CC(=O)NC(=S)Nc1ccccc1C(=O)Nc1ccccc1	-	2.5	-	-	-	-	-
CC(=O)NC12CC3CC(C1)CC(C(=O)NCc1ccc(C)cc1)(C3)C2	-	-	-	.	-	.	.
CCOc1ccc(S(=O)(=O)NCCC(=O)NCCOc2ccccc2OC)cc1	-	-	-	.	-	.	.

Screens as filed in PubChem.
